mABHD4 FP: inhibits mouse alpha/beta hydrolase domain 4 | Q8VD66 | purified mABHD4, FP-Rh probe fluorescence polarization | inhibition, % at 8.92 µM | hit rate 0.54% among 370,000 | AID 720543;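 active = inhibition exceeding the mean over every tested compound plus 3 SD, cut at about 30% in these data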;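 note: 0% = plate median of compound wells and 100% = S159A mutant with DMSO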
Target sequence (Q8VD66 whole entry, looked up, the tested form may be a part): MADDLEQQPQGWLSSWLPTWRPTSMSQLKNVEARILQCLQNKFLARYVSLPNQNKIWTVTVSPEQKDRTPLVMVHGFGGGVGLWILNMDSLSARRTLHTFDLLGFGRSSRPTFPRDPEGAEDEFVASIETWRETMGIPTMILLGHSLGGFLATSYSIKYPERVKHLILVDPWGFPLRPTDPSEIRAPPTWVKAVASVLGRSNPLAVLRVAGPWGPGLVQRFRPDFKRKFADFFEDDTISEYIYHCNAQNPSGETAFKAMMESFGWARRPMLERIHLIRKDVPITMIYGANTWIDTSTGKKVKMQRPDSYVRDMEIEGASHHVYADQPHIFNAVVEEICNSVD
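Test system: mABHD4 protein | Buffer or medium: HEPES pH 7.0 buffer, 150 mM NaCl, 0.01% Pluronic F-127 | Probe or stimulus: FP-Rh fluorescent activity-based probe, added after compound pre-incubation | Timing: Pre-incubation 45 min, probe exposure 60 min, at 25 °C | Technique: Fluorescence polarization, excitation 525 nm, emission 598 nm, BODIPY TMR filters | Repeats: Single well per compound (singlicate)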
TCR CD3 inh: inhibitors of human TCR-CD3 interaction; TAMRA-labeled TCR probe fluorescence, biochemical; inhibition, % at 9.4 µM; hit rate 0.37% among 360,000; AID 651800; in the data active = inhibition above about 19%;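 note: recombinant mutant TCR 2C K166C tagged with TAMRA read by polarization; 0% = receptor in buffer alone and 100% = receptor with positive control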
rCAG binder: binds r(CAG) RNA repeats; r(CAG) RNA repeat, TO-PRO-1 dye displacement fluorescence; AID 651821; hit rate 1.3% among 370,000; inhibition, % at 3 µM;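 active = inhibition above the plate cutoff, the mean of all test compounds on that plate plus 3 SD, cut at about 35% in these data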;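 note: 0% = DMSO alone and 100% = 100 µM mitoxantrone as full dye displacement; higher means more dye released from RNA so lower well fluorescence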
SIAE inh: human SIAE inhibition, primary screen; Q9HAT2; SIAE FP-Rh probe binding, fluorescence polarization; inhibition, % at 9.66 µM; hit rate 0.69% among 370,000; AID 1053197;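 active = inhibition above a cutoff: mean of compounds within the control limits plus 3 SD of those, cut at about 17% in these data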;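 note: 0% = plate median of compound wells and 100% = probe without SIAE protein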
PRMT1 inh: PRMT1 (human) inhibition, primary screen | AID 652257 | inhibition, % at 2.79 µM | Q99873 | hit rate 1.3% among 370,000 | recombinant PRMT1, activity-based probe fluorescence polarization;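 active = inhibition above about 21% made by adding two undisclosed values, limit read from the data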
Target sequence (Q99873 whole entry, looked up): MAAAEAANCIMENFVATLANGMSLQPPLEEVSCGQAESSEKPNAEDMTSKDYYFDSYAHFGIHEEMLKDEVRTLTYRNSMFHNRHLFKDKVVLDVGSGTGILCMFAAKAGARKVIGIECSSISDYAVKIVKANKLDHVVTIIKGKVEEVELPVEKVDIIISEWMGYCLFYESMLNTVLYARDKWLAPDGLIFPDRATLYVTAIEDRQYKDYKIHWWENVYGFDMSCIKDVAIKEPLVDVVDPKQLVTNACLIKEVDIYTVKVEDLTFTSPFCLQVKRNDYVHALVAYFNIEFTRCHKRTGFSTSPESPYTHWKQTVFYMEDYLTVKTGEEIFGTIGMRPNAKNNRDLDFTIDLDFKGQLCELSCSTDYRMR
rCAG binder conf: r(CAG) RNA repeat binding, confirmation | shares compounds with rCAG binder | TO-PRO-1 dye displacement fluorescence | inhibition, % at 3 µM | hit rate 70% among 4,300;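 active = inhibition above a per-plate cutoff, the mean inhibition of sample wells plus 3 SD, cut at about 35% in these data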;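 note: loss of TO-PRO-1 fluorescence as compound displaces dye from 1x1 AA loop RNA; 0% = DMSO only wells and 100% = 100 µM mitoxantrone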
DNA CAG counter: disrupts DNA CAG TO-PRO-1 complex, flagging rCAG hits; shares compounds with rCAG binder; d(CAG) DNA oligo TO-PRO-1 dye displacement, fluorescence; inhibition, % at 3 µM; hit rate 94% among 4,300;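 active = inhibition above its plate's cutoff, the mean test-well inhibition plus 3 SD, cut at about 4.8% in these data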;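 note: 0% = DNA dye mix with DMSO and 100% = 100 µM mitoxantrone; hits displace the dye from DNA and so lower well fluorescence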
dCAG dye DR: DNA CAG dye complex inhibition, dose response counter-screen; shares compounds with rCAG binder; DNA CAG/GTC duplex TO-PRO-1 dye displacement fluorescence; IC50, µM; hit rate 20% among 250; in the data active = IC50 below about 10 µM
* hit, by the source's call. A selection: hits, their analogues and other compounds. The true share with any hit is near 3.3%.

Results for CC(C)CNc1cc(Cl)c(S(=O)(=O)NCC(C)C)cc1C(=O)O ?
mABHD4 FP: 5.5; TCR CD3 inh: -6.3; rCAG binder: 37.4*; SIAE inh: -0.9; PRMT1 inh: 4.3; rCAG binder conf: 18.7; DNA CAG counter: 1.1

What do the screens show for `COC/C=C/C1=CC2=CC(=O)C(C)(OC(=O)c3cnc4ccccc4n3)C(=O)C2=CN1C1CC1` (stereo unspecified)?
mABHD4 FP: 19.9; TCR CD3 inh: 0.8; rCAG binder: 7.3; SIAE inh: 10.3; PRMT1 inh: 10.7

Results for C=CCN1[C@H](Cc2ccccc2)COc2cccc(N3CCCC3)c2S1(=O)=O ?
mABHD4 FP: -2.7; rCAG binder: 6.2; SIAE inh: 7.8; PRMT1 inh: -2.2

Results for COc1ccc2c(Cl)c(C(=O)N/N=C/c3ccc4c(c3)OCO4)sc2c1 ?
mABHD4 FP: -9.7; TCR CD3 inh: 6.6; rCAG binder: 5.6; SIAE inh: -17.9; PRMT1 inh: 0.2

Results for CCn1ccc(C(=O)NC2CCCC2)n1 ?
mABHD4 FP: -5.8; TCR CD3 inh: -10.8; rCAG binder: 1.7; SIAE inh: -6.2; PRMT1 inh: -0.1

What do the screens show for `CCOc1cc2c3c(c1)C(C)=CC(C)(C)N3C(=O)C2=O`?
mABHD4 FP: 8.6; TCR CD3 inh: -9.7; rCAG binder: -1.9; SIAE inh: 4.4; PRMT1 inh: 4.3

What do the screens show for `O=C(O)c1c2c(nc3ccc(S(=O)(=O)N4CCC(C(=O)NCc5ccc(Cl)cc5)CC4)cc13)CCCC2`?
mABHD4 FP: 8.8; TCR CD3 inh: 2.2; rCAG binder: 42.2*; SIAE inh: 4.8; PRMT1 inh: 3.1; rCAG binder conf: 40.4*; DNA CAG counter: 13.1*

Results for CCc1c(C)sc(NC(=O)OC)c1C(N)=O ?
mABHD4 FP: -4.1; TCR CD3 inh: 6.6; rCAG binder: 1.9; SIAE inh: 7.0; PRMT1 inh: -2.5

How did CS(=O)(=O)c1sc2nc(-c3cccs3)cc(-c3ccccc3)c2c1N do in these assays?
mABHD4 FP: 6.0; TCR CD3 inh: 10.4; rCAG binder: 65.0*; SIAE inh: -51.9; PRMT1 inh: 64.6*; rCAG binder conf: 70.3*; DNA CAG counter: 35.9*

What do the screens show for `Cc1ccc(-n2c(=S)sc3c(=O)n(-c4ccccc4C)c(SCC(=O)O)nc32)cc1C`?
mABHD4 FP: 3.1; TCR CD3 inh: 7.7; rCAG binder: 41.2*; SIAE inh: -3.8; PRMT1 inh: 3.1; rCAG binder conf: 67.6*; DNA CAG counter: 28.4*

How did Cc1ccc(Cc2c(-c3ccc(C)cc3)nc3ccc(Br)cn23)cc1 do in these assays?
mABHD4 FP: 0.1; TCR CD3 inh: 4.3; rCAG binder: 20.7; SIAE inh: -4.5; PRMT1 inh: -0.1

What do the screens show for `Cc1ccc(S(=O)(=O)Oc2ccc(/C=N/N=C3/NC(=O)C(CC(=O)O)S3)cc2)cc1[N+](=O)[O-]` (stereo unspecified)?
mABHD4 FP: 2.9; TCR CD3 inh: 18.4; rCAG binder: 40.8*; SIAE inh: -1.9; PRMT1 inh: 1.3; rCAG binder conf: 29.2; DNA CAG counter: 8.5*

How did CCOc1ccc(-n2c(SCC(=O)Nc3ccc(S(=O)(=O)Nc4cc(C)nc(C)n4)cc3)nnc2-c2ccc(OC)cc2)cc1 do in these assays?
mABHD4 FP: -20.3; rCAG binder: 41.3*; SIAE inh: -8.8; PRMT1 inh: 5.9; rCAG binder conf: 44.1*; DNA CAG counter: 14.6*

What do the screens show for `CCN(CC)CCCNC(=O)c1ccccc1C`?
mABHD4 FP: 1.8; TCR CD3 inh: 6.2; rCAG binder: -0.4; SIAE inh: -4.8; PRMT1 inh: -2.6

What do the screens show for `CC1CCCCN1C(=O)c1c([N+](=O)[O-])cnn1C` (stereo unspecified)?
mABHD4 FP: 7.3; TCR CD3 inh: 5.3; rCAG binder: -1.0; SIAE inh: 5.5; PRMT1 inh: -0.9

How did CC1(C)CC(=O)C2=C(C1)OC1=C(C(=O)CC(C)(C)C1)C2c1cc([N+](=O)[O-])cc([N+](=O)[O-])c1O do in these assays?
mABHD4 FP: 12.3; TCR CD3 inh: 3.8; rCAG binder: 52.6*; SIAE inh: -5.2; PRMT1 inh: -2.6; rCAG binder conf: 64.1*; DNA CAG counter: 24.2*

What do the screens show for `COc1ccc(N(CC(=O)NCc2ccco2)C(=O)CCC(=O)Nc2ccccn2)cc1`?
mABHD4 FP: 0.7; TCR CD3 inh: 2.2; rCAG binder: -3.2; SIAE inh: -0.7; PRMT1 inh: -2.9

What do the screens show for `O=C1CSc2ccc(C(=O)N3CCCC(C(=O)N4CCN(c5ccc(F)cc5)CC4)C3)cc2N1` (stereo unspecified)?
mABHD4 FP: 1.4; rCAG binder: 3.2; SIAE inh: 1.2; PRMT1 inh: 1.1

Results for COc1cccc(/C=C2/C(=O)NN(c3ccc(Br)cc3)C2=O)c1O ?
mABHD4 FP: 13.9; TCR CD3 inh: 2.6; rCAG binder: 15.9; SIAE inh: -0.8; PRMT1 inh: -0.3

Results for COC(=O)[C@H]1C[C@@]2(N3CCCC3)c3ccccc3N[C@H]2N1S(C)(=O)=O ?
mABHD4 FP: 3.1; rCAG binder: 5.1; SIAE inh: 5.3; PRMT1 inh: 0.9

Results for COc1ccc(S[C@]2(C(=O)N3CCCC3)CC(=O)N(c3ccccc3OC)[C@@H]2c2ccc(OC)cc2)cc1 ?
mABHD4 FP: 1.1; rCAG binder: 6.6; SIAE inh: 1.8; PRMT1 inh: 1.1

What do the screens show for `N#Cc1ccc(N2C(=O)[C@@H]3C(C(=O)C(c4ccccc4)c4ccccc4)=NN[C@@H]3C2=O)cc1`?
mABHD4 FP: -37.1; TCR CD3 inh: 0.8; rCAG binder: 61.1*; SIAE inh: -8.4; PRMT1 inh: -0.8; rCAG binder conf: 34.5; DNA CAG counter: 11.5*

What do the screens show for `CS(=O)(=O)C1=NSC2=NC(=O)/C(=C\c3ccc(OC(=O)c4ccco4)c(Br)c3)C(=N)N21`?
mABHD4 FP: -7.8; TCR CD3 inh: -4.2; rCAG binder: 40.3*; SIAE inh: -21.2; PRMT1 inh: 3.3; rCAG binder conf: 83.1*; DNA CAG counter: 52.5*

How did O=C(NNc1ccccc1[N+](=O)[O-])Nc1ccc(Cl)c(Cl)c1 do in these assays?
mABHD4 FP: -20.9; TCR CD3 inh: -3.4; rCAG binder: 9.6; SIAE inh: -17.9; PRMT1 inh: 5.6

How did COc1cccc2sc(Nc3nnc(-c4ccc(F)cc4)o3)nc12 do in these assays?
mABHD4 FP: 9.8; TCR CD3 inh: 1.0; rCAG binder: 62.4*; SIAE inh: 2.2; PRMT1 inh: -5.9; rCAG binder conf: 72.1*; DNA CAG counter: 28.4*; dCAG dye DR: >29.9
